Holding throughout (type): functional
Experiment [1] has as its system Plasmodium berghei. In words: Antimalarial activity Plasmodium berghei infected mice (Mus musculus) after 640 mg/kg subcutaneous dose. The gist of the method:
(§1)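 […] in mice infected with a normal drug-sensitive P. berghei strain. Compound dissolved or suspended in sesame or peanut oil, given as a single subcutaneous dose 72 h postinfection.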

Experiment [2] concerns Plasmodium berghei. The experiment in a line: Antimalarial activity in Plasmodium berghei infected mice (Mus musculus) after 320 mg/kg subcutaneous dose. The gist of the method: as §1
Experiment [3] concerns Plasmodium berghei. In words: Antimalarial activity in Plasmodium berghei infected mice (Mus musculus) after 160 mg/kg subcutaneous dose. The gist of the method:
as §1

Experiment [4] concerns Plasmodium berghei. The experiment in a line: (§2) Antimalarial activity in Plasmodium berghei infected mice (Mus musculus) after 80 mg/kg subcutaneous dose. The procedure, abridged:
as §1

Experiment [5] deals with Plasmodium berghei. In words: Antimalarial activity in Plasmodium berghei infected mice (Mus musculus) after subcutaneous 640 mg/kg dose. The procedure, abridged: (§3)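 Normal drug-sensitive P. berghei strain in mice. Compound dissolved or suspended in sesame or peanut oil, given parenterally as a single subcutaneous dose 72 h postinfection.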
Experiment [6] has as its system Plasmodium berghei. The experiment in a line: (§4) Antimalarial activity in Plasmodium berghei infected mice (Mus musculus) after 40 mg/kg subcutaneous dose. The gist of the method: as §1
The test system of experiment [7] is Plasmodium berghei. In words: Antimalarial activity in Plasmodium berghei infected mice (Mus musculus) after subcutaneous 320 mg/kg dose. The procedure, abridged: as §3
Experiment [8] deals with Plasmodium berghei. In words: Antimalarial activity in Plasmodium berghei infected mice (Mus musculus) after subcutaneous 160 mg/kg dose. The gist of the method: as §3
For experiment [9], the system named is Plasmodium berghei. The description is as §2. The procedure, abridged:
as §3
This is another data set of the same source.

Experiment [10] has as its system Plasmodium berghei. The description is as §4. The gist of the method:
as §3
The source holds these as a separate data set.

For experiment [11], the system named is Plasmodium berghei. The experiment in a line: Antimalarial activity in Plasmodium berghei infected mice (Mus musculus) after 20 mg/kg subcutaneous dose. The gist of the method:
as §1

The results in this text go back to ChEMBL document CHEMBL1126276, “Synthesis and antimalarial properties of 1-imino derivatives of 7-chloro-3-substituted-3,4-dihydro-1,9(2H,10H)-acridinediones and related structures” (J Med Chem, 1992).

With `CCN(CC)CCO/N=C1\CC(c2ccc(Cl)c(Cl)c2)Cc2c1c(=O)c1cc(Cl)ccc1n2O` (stereo unspecified), the “Delta mean survival time” value with Plasmodium berghei [1] was 8.7; in the experiment with Plasmodium berghei [2], 3.7; in the experiment on Plasmodium berghei [3], 2.1; in the experiment on Plasmodium berghei [4] it was 0.9.

Take `CN(C)CCC/N=C1\CC(c2ccccc2)Cc2c1c(=O)c1cc(Cl)ccc1n2O` (stereo unspecified): the “No. of cured mice” value in the experiment with Plasmodium berghei [5] is 5. The “Delta mean survival time” value is listed as 0.6 in the experiment with Plasmodium berghei [6], 8.8 in the experiment on Plasmodium berghei [2], 4.2 in the experiment on Plasmodium berghei [3] and 1.2 with Plasmodium berghei [4].

`CN(C)CCC/N=C1\CC(c2cccc(Br)c2)Cc2c1c(=O)c1cc(Cl)ccc1n2O` (stereo unspecified): the entries for the “No. of cured mice” value in the experiment on Plasmodium berghei [5] and in the experiment on Plasmodium berghei [7] were 5 and 2, respectively. Moreover, the “Delta mean survival time” value with Plasmodium berghei [6] amounted to 1.6; in the experiment with Plasmodium berghei [2], 10.2; in the experiment with Plasmodium berghei [3], 9.4; in the experiment on Plasmodium berghei [4] it was 5.3.

With `CN(C)CCC/N=C1\CC(c2ccc(N(C)C)cc2)Cc2c1c(=O)c1cc(Cl)ccc1n2O` (stereo unspecified), the “No. of cured mice” value with Plasmodium berghei [5] was found to be 5; with Plasmodium berghei [7], 3. For the same molecule, the “Delta mean survival time” value came out at 7.4 in the experiment on Plasmodium berghei [2], 6.8 in the experiment on Plasmodium berghei [3] and 0.9 in the experiment on Plasmodium berghei [4].

In the case of `O=C1CC(c2cccc(C(F)(F)F)c2)Cc2nc3ccc(Cl)cc3c(O)c21` (stereo unspecified), the “Delta mean survival time” value is listed as 5.3 with Plasmodium berghei [1], 3.3 with Plasmodium berghei [2], 2.3 in the experiment with Plasmodium berghei [3] and 0.3 with Plasmodium berghei [4].

Regarding `COc1cc(C2CC(=O)c3c(n(O)c4ccc(Cl)cc4c3=O)C2)cc(OC)c1OC` (stereo unspecified), the “Delta mean survival time” value in the experiment on Plasmodium berghei [1] is on record as 7; in the experiment with Plasmodium berghei [2], 2.7; in the experiment on Plasmodium berghei [3], 1.8; with Plasmodium berghei [4] it was 1.3.

`COc1ccc2nc3c(c(O)c2c1)C(=O)CC(c1ccc(C(F)(F)F)cc1)C3` (stereo unspecified): the “Delta mean survival time” value is reported as 4.4 in the experiment with Plasmodium berghei [1]; -0.3 in the experiment with Plasmodium berghei [6]; 2.3 in the experiment with Plasmodium berghei [2]; 2.9 in the experiment with Plasmodium berghei [3]; 0.1 with Plasmodium berghei [4].

`N=C1CC(c2cccc(C(F)(F)F)c2)Cc2c1c(=O)c1cc(Cl)ccc1n2O` (stereo unspecified): the “Delta mean survival time” value in the experiment on Plasmodium berghei [1] came to 8.2; in the experiment on Plasmodium berghei [6], 1.4; with Plasmodium berghei [2], 7.6; in the experiment with Plasmodium berghei [3], 3.8; in the experiment with Plasmodium berghei [4], 3.4.

For the molecule `CN(C)CCC/N=C1\CC(c2cccc3ccccc23)Cc2c1c(=O)c1cc(Cl)ccc1n2O` (stereo unspecified), the “No. of cured mice” value in the experiment with Plasmodium berghei [8] is 1; with Plasmodium berghei [5], 5; with Plasmodium berghei [7], 4. Besides, the “Delta mean survival time” value in the experiment on Plasmodium berghei [6] worked out at 2.6; in the experiment with Plasmodium berghei [2], 4.7; in the experiment on Plasmodium berghei [3], 9.3; in the experiment on Plasmodium berghei [4], 7.1.

`CN(C)c1ccc(C2CC(=O)c3c(n(O)c4ccc(Cl)cc4c3=O)C2)cc1` (stereo unspecified): the “No. of cured mice” value with Plasmodium berghei [8] is listed as 1; in the experiment with Plasmodium berghei [5], 5; in the experiment on Plasmodium berghei [7] it was 3. Further, the “Delta mean survival time” value with Plasmodium berghei [6] stood at 1.6; in the experiment on Plasmodium berghei [2], 6.8; in the experiment on Plasmodium berghei [3], 6.6; in the experiment with Plasmodium berghei [4], 5.8.

For `CN(C)CCC/N=C1\CC(c2ccc(Cl)c(Cl)c2)Cc2c1c(=O)c1cc(Cl)ccc1n2O` (stereo unspecified), the “No. of cured mice” value in the experiment on Plasmodium berghei [8] is given as 5; in the experiment on Plasmodium berghei [9], 3; in the experiment on Plasmodium berghei [5], 5; in the experiment with Plasmodium berghei [10], 3; with Plasmodium berghei [7], 5. Also, the “Delta mean survival time” value is given as 12.7 with Plasmodium berghei [6], 7.1 with Plasmodium berghei [11] and 17.2 with Plasmodium berghei [4].

In the case of `CN(C)CCC/N=C1\CC(c2c(Cl)cccc2Cl)Cc2c1c(=O)c1cc(Cl)ccc1n2O` (stereo unspecified), the “No. of cured mice” value is listed as 1 in the experiment with Plasmodium berghei [8], 5 in the experiment on Plasmodium berghei [5] and 1 with Plasmodium berghei [7]. Moreover, the “Delta mean survival time” value is 1.2 in the experiment on Plasmodium berghei [6], 7.2 with Plasmodium berghei [2], 9.4 in the experiment with Plasmodium berghei [3] and 4.1 with Plasmodium berghei [4].

As for `CN(C)CCC/N=C1\CC(c2ccc(C(F)(F)F)cc2)Cc2nc3ccc(Br)cc3c(O)c21` (stereo unspecified), the “No. of cured mice” value in the experiment with Plasmodium berghei [8] came to 5; in the experiment with Plasmodium berghei [9], 5; with Plasmodium berghei [5], 2; with Plasmodium berghei [10] it was 1; with Plasmodium berghei [7], 5. The “Delta mean survival time” value came out at 25.7 in the experiment on Plasmodium berghei [1], 9.3 in the experiment on Plasmodium berghei [6] and 6 in the experiment with Plasmodium berghei [11].

As to `C=CCNCC/N=C1\CC(c2cccc(C(F)(F)F)c2)Cc2c1c(=O)c1cc(Cl)ccc1n2O` (stereo unspecified), the “No. of cured mice” value in the experiment on Plasmodium berghei [8] is 5; in the experiment with Plasmodium berghei [9] it was 1; with Plasmodium berghei [5], 5; with Plasmodium berghei [10], 2; with Plasmodium berghei [7] it was 5. Besides, the “Delta mean survival time” value in the experiment on Plasmodium berghei [6] was found to be 5.9; in the experiment with Plasmodium berghei [11] it was 3; with Plasmodium berghei [4], 9.4.

For `CSCCC/N=C1\CC(c2ccc(Cl)c(Cl)c2)Cc2c1c(=O)c1cc(Cl)ccc1n2O` (stereo unspecified), the “Delta mean survival time” value in the experiment with Plasmodium berghei [1] turned out to be 3.7; in the experiment with Plasmodium berghei [2], 4.1; in the experiment on Plasmodium berghei [3] it was 1.7. For the same molecule, the “No. of cured mice” value with Plasmodium berghei [5] turned out to be 1.

Consider `CCN(CC)CC/N=C1\CC(c2cc(OC)c(OC)c(OC)c2)Cc2c1c(=O)c1cc(Cl)ccc1n2O` (stereo unspecified), for which the “Delta mean survival time” value in the experiment with Plasmodium berghei [1] is 6; in the experiment on Plasmodium berghei [6] it was 0.8; in the experiment on Plasmodium berghei [2], 5; in the experiment with Plasmodium berghei [3] it was 1.2.

As to `O=C1CC(c2cccc(C(F)(F)F)c2)Cc2c1c(=O)c1cc(Cl)ccc1n2[O-].[Na+]` (stereo unspecified), the “No. of cured mice” value with Plasmodium berghei [5] was 5; in the experiment on Plasmodium berghei [7], 3. For the same molecule, the “Delta mean survival time” value in the experiment on Plasmodium berghei [6] is on record as 7.8; with Plasmodium berghei [2] it was 16; in the experiment with Plasmodium berghei [11], 6.4; with Plasmodium berghei [3], 13.8; in the experiment on Plasmodium berghei [4] it was 10.

In the case of `O=C1CC(c2ccc(F)cc2)Cc2c1c(=O)c1cc(Cl)ccc1n2O` (stereo unspecified), the “No. of cured mice” value in the experiment on Plasmodium berghei [8] stood at 4; in the experiment on Plasmodium berghei [9], 4; with Plasmodium berghei [5], 5; with Plasmodium berghei [10], 2; with Plasmodium berghei [7], 5. The “Delta mean survival time” value with Plasmodium berghei [6] is recorded as 19.4; in the experiment with Plasmodium berghei [11] it was 5; in the experiment with Plasmodium berghei [3], 8.8; in the experiment on Plasmodium berghei [4] it was 9.8.

For the molecule `CCN1CCCC(/N=C2\CC(c3ccc(Cl)c(Cl)c3)Cc3c2c(=O)c2cc(Cl)ccc2n3O)C1` (stereo unspecified), the “No. of cured mice” value with Plasmodium berghei [8] is 2; in the experiment on Plasmodium berghei [5] it was 5; in the experiment on Plasmodium berghei [7], 4. For the same molecule, the “Delta mean survival time” value is given as 8.8 in the experiment with Plasmodium berghei [2], 8.3 in the experiment on Plasmodium berghei [3] and 7.2 in the experiment with Plasmodium berghei [4].

As to `COc1cc(C2C/C(=N\CCCN(C)C)c3c(n(O)c4ccc(Cl)cc4c3=O)C2)cc(OC)c1OC` (stereo unspecified), the “Delta mean survival time” value with Plasmodium berghei [1] was 4.3; in the experiment on Plasmodium berghei [2], 4; with Plasmodium berghei [3], 1.

As to `CCN(CC)C1CCC(/N=C2\CC(c3ccc(Cl)c(Cl)c3)Cc3c2c(=O)c2cc(Cl)ccc2n3O)CC1` (stereo unspecified), the “No. of cured mice” value was 5 in the experiment with Plasmodium berghei [8], 5 with Plasmodium berghei [5] and 3 in the experiment with Plasmodium berghei [7]. Also, the “Delta mean survival time” value in the experiment on Plasmodium berghei [6] was 5.6; in the experiment with Plasmodium berghei [2] it was 12.1; in the experiment with Plasmodium berghei [4] it was 7.2.

For `O=C1CC(c2ccccn2)Cc2nc3ccc(Cl)cc3c(O)c21` (stereo unspecified), the “Delta mean survival time” value with Plasmodium berghei [1] was found to be 4.4; in the experiment on Plasmodium berghei [2], 7.3; in the experiment with Plasmodium berghei [3] it was 2.4; with Plasmodium berghei [4], 1.1.

As for `CC(C)C1CC(=O)c2c(n(O)c3ccc(Cl)cc3c2=O)C1` (stereo unspecified), the “No. of cured mice” value in the experiment with Plasmodium berghei [5] turned out to be 5. Moreover, the “Delta mean survival time” value was 0.3 in the experiment on Plasmodium berghei [6]; 8.3 in the experiment with Plasmodium berghei [2]; 0.1 in the experiment on Plasmodium berghei [11]; 3.5 in the experiment with Plasmodium berghei [3]; 1.7 with Plasmodium berghei [4].

Turning to `CN(C)CCC/N=C1\CC(c2ccc(Cl)cc2Cl)Cc2nc3c(Cl)ccc(Cl)c3c(O)c21` (stereo unspecified), the “Delta mean survival time” value was 0 in the experiment with Plasmodium berghei [2], 1.2 with Plasmodium berghei [11] and 0 with Plasmodium berghei [4].

For `CN(C)CCC/N=C1\CC(c2ccc(Cl)c(Cl)c2)Cc2nc3ccc(Cl)cc3c(O)c21` (stereo unspecified), the “No. of cured mice” value was determined as 5 with Plasmodium berghei [8]; 4 in the experiment on Plasmodium berghei [9]; 5 in the experiment on Plasmodium berghei [5]; 3 with Plasmodium berghei [10]; 5 in the experiment with Plasmodium berghei [7]. Besides, the “Delta mean survival time” value with Plasmodium berghei [6] was 9.8; in the experiment on Plasmodium berghei [11] it was 9.2; in the experiment with Plasmodium berghei [4], 11.8.

`CCCC/N=C1\CC(c2ccc(C(F)(F)F)cc2)Cc2c1c(=O)c1cc(Cl)ccc1n2O` (stereo unspecified): the “No. of cured mice” value was 5 in the experiment with Plasmodium berghei [8]; 3 in the experiment with Plasmodium berghei [9]; 5 in the experiment on Plasmodium berghei [5]; 1 in the experiment on Plasmodium berghei [10]; 5 in the experiment with Plasmodium berghei [7]. Further, the “Delta mean survival time” value in the experiment on Plasmodium berghei [6] was found to be 8.5; in the experiment with Plasmodium berghei [11], 5.3; in the experiment with Plasmodium berghei [4], 10.2.

On to `O=c1c2c(n(O)c3ccc(Cl)cc13)CC(c1cccc(C(F)(F)F)c1)C/C2=N\Cc1ccc(Cl)c(Cl)c1` (stereo unspecified), for which the results for the “No. of cured mice” value in the experiment with Plasmodium berghei [5] and in the experiment on Plasmodium berghei [7] were 5 and 2, respectively. The “Delta mean survival time” value turned out to be 11.5 with Plasmodium berghei [2], 8.4 with Plasmodium berghei [3] and 4.4 in the experiment on Plasmodium berghei [4].
